hERG rescue – shields human hERG channel from block by proarrhythmic agents; activation (rescue from dofetilide block), less the hit threshold, % at 10 µM; Q12809; CHO-hERG, FluxOR thallium flux, dofetilide IC70 present; AID 1511; actives 0.51% (n = 310,000);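 active = activation above the mean of controls blocked by dofetilide plus 5 SD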;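 also: thallium influx through hERG after potassium depolarization seen as dye fluorescence rise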
KCNK3 inh – human KCNK3 channel inhibition, primary screen; B-score at 10 µM; AID 602410; actives 0.84% (n = 340,000); CHO-KCNK3 thallium flux, FluxOR fluorescence; hits give low values; O14649;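 active = B-score under library mean minus 4 SD, starting fluorescence ratio at most library mean plus 5 SD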;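 also: more negative B-score means stronger inhibition of thallium flux through KCNK3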
KCNQ1 pot – human KCNQ1 channel potentiation or activation. CHO-K1 KCNQ1, thallium flux FluxOR fluorescence; hits give high values. P51787. B-score at 10 µM. AID 2648. actives 0.35% (n = 310,000);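 active = fluorescence ratio B-score, a plate-corrected score, at least three library SD, with initial intensity B-score within 5 SD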
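Assay system: CHO-K1 cells stably expressing KCNQ1; Medium: assay buffer with matched DMSO; Also added: K+/Tl+ depolarizing stimulus; Dosing: single dose; Timing: dye 90 min, compound 20 min, room temperature; Measured by: kinetic FluxOR thallium fluorescence, 10-s 1-Hz baseline, 110-s post-stimulus read; Read-out: peak-minus-minimum fluorescence over initial fluorescence, negative-control normalized, B-scored.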
KCNK9 block – blocks the human KCNK9 two-pore domain potassium channel; Q9NPC2; HEK293 KCNK9, FluxOR thallium flux fluorescence; hits give low values; B-score at 10 µM; actives 1.2% (n = 310,000); AID 488922;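 active = ratio B-score over 3 SD below the library mean, with starting fluorescence within 5 SD of its mean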;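 also: negative B-score means less thallium flux so channel inhibition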
KCNQ1 inh – human KCNQ1 channel inhibition; B-score at 10 µM; CHO-K1 KCNQ1, FluxOR thallium flux fluorescence; hits give high values; actives 1.3% (n = 310,000);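 active = compounds whose thallium flux B-score, printed positive for inhibition, exceeds three library SD while starting fluorescence stays within three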;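 also: channel opened by potassium depolarization with thallium stimulus after 20 min compound exposure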
Kir21 block – inhibitors of mouse Kir2.1 inward-rectifier potassium channel; HEK293-Kir2.1, FluxOR thallium flux fluorescence; hits give low values; actives 0.85% (n = 310,000); B-score at 10 µM; AID 1672;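 active = fluorescence ratio B-score at or below minus 3 SD of library scores, with starting-brightness B-score within 2 SD, cut at about -4.2 in these data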;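 also: channel flux triggered by added potassium and thallium sulfate stimulus; B-score of peak minus minimum fluorescence over baseline after thallium stimulus; more negative B-score means stronger Kir2.1 block with less thallium influx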
Target sequence (P35561 whole entry, looked up): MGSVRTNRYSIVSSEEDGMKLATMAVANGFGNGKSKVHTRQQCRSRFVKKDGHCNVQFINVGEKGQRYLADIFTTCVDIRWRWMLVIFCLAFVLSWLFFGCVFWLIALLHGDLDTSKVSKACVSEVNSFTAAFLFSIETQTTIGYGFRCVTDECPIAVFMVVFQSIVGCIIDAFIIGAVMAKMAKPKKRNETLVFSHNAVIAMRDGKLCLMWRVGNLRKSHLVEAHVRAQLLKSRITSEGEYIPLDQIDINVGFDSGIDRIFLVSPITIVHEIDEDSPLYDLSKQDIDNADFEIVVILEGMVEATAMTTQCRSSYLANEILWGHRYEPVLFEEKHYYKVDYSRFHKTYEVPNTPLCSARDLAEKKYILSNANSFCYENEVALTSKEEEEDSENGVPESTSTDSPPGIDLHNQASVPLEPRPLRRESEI
KCNK9 block conf – confirmation of human KCNK9 potassium channel inhibitors | shares compounds with KCNK9 block | HEK293 KCNK9 cells, FluxOR thallium flux fluorescence | inhibition, % at 10 µM | actives 43% (n = 4,900) | AID 492992;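 active = thallium signal inhibited by more than 5 SD of the compound-free buffer control wells, on both duplicate plates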
Kir21 sel – selectivity of KCNK9 modulators against mouse Kir2.1; inhibition, % at 10 µM; Kir2.1 cells, FluxOR thallium flux fluorescence; actives 4% (n = 4,900); AID 492993; shares compounds with KCNK9 block;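 active = thallium signal drop more than 5 SD beyond the mean of the no-compound control wells, seen in both duplicate plates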;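 also: signal is fluorescence rise after thallium addition divided by baseline fluorescence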
HEK293 Tl ctr – second check of KCNK9 modulator effects in non-induced HEK293 cells. shares compounds with KCNK9 block. FluxOR thallium flux. inhibition, % at 10 µM. actives 40% (n = 4,900). AID 492997;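 active = thallium signal drop beyond 5 SD of the untreated control mean, on both duplicate plates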
Each line names hits and unclear results; the compound was inactive in the other large screens (follow-up assays come after a bar, where shown). Shown are actives, neighbours in structure and some others; about 3.7% of the full set was active somewhere.

Cc1cc(C)cc(-n2cccc2/C=C2/C(=N)N3C(=NC2=O)SN=C3S(C)(=O)=O)c1	KCNQ1 inh 10 | KCNK9 block conf inactive | Kir21 sel inactive | HEK293 Tl ctr inactive
COc1ccc(N=C2SC(CC(=O)Nc3ccccc3OC)C(=O)N2Cc2ccco2)cc1 (stereo not drawn)	none | KCNK9 block conf inactive | Kir21 sel inactive | HEK293 Tl ctr inactive
Cn1c2ccccc2c(=O)c2ccc(-c3ccc4c(c3)OCO4)cc21	KCNK9 block -8.9 | KCNK9 block conf 64% | Kir21 sel inactive | HEK293 Tl ctr inactive
CC(C)C(=O)Nc1nc(-c2ccc3c(c2)CCN3C(=O)C2CC2)cs1	KCNK9 block -8.88 | KCNK9 block conf inactive | Kir21 sel inactive | HEK293 Tl ctr inactive
COC(=O)/N=C(/Cc1ccc(OC)cc1)c1ccc(OC)cc1	none | KCNK9 block conf inactive | Kir21 sel inactive | HEK293 Tl ctr inactive
O=C(C1CCCN(S(=O)(=O)c2cccc3cccnc23)C1)N1CCc2ccccc21 (stereo not drawn)	none | KCNK9 block conf inactive | Kir21 sel inactive | HEK293 Tl ctr inactive
Cc1ccc(-n2nnnc2SCC(=O)NCC2CCCO2)cc1C (stereo not drawn)	none (no result: hERG rescue, KCNQ1 pot, KCNK9 block, KCNQ1 inh, Kir21 block)
COCc1ccc(C(=O)N2CCCC(C(=O)c3ccc(Cl)cc3C)C2)o1 (stereo not drawn)	none | KCNK9 block conf inactive | Kir21 sel inactive | HEK293 Tl ctr inactive
CN(c1ccccc1)S(=O)(=O)c1ccc(Cl)c(C(=O)Nc2ccncc2)c1	none (no result: hERG rescue, KCNQ1 pot, KCNK9 block, KCNQ1 inh, Kir21 block)
COc1ccccc1C1CCN(C(=O)c2cnn(-c3ccccc3)c2C)CC1	none | KCNK9 block conf inactive | Kir21 sel inactive | HEK293 Tl ctr inactive
CCc1ccccc1NC1c2ccccc2C(=O)N1Cc1ccco1 (stereo not drawn)	none
CCc1nn2c(=O)cc(CSCC(=O)Nc3ccccc3Cl)nc2s1	none
CCc1ccc(NC(=S)Nc2cc(OC)c(NC(=O)C(C)C)cc2OC)cc1	none
COc1ccc(/C=N\NC(=O)c2cc(O)c(O)c(O)c2)cc1CN1CCN(c2ccc(F)cc2)CC1	none | KCNK9 block conf inactive | Kir21 sel inactive | HEK293 Tl ctr inactive
O=C1c2ccccc2C(=O)N1CC#CCN1CCN(C(c2ccccc2)c2ccccc2)CC1	none | KCNK9 block conf inactive | Kir21 sel inactive | HEK293 Tl ctr inactive
Cc1ccc(SCC(=O)OCC(=O)N(CC(C)C)C2CCS(=O)(=O)C2)cc1C (stereo not drawn)	none
COc1ccc(CC(=O)NC(C)c2nnc(SCC(=O)c3ccc(OC)cc3)n2C)cc1 (stereo not drawn)	none
O=C(c1ccc(Cl)c(S(=O)(=O)N2CCCCCC2)c1)N1CCCC(C(F)(F)F)C1 (stereo not drawn)	none | KCNK9 block conf inactive | Kir21 sel inactive | HEK293 Tl ctr inactive
NS(=O)(=O)c1ccc(CCNC(=O)c2cc([N+](=O)[O-])ccc2N2CCOCC2)cc1	none (no result: hERG rescue, KCNQ1 pot, KCNK9 block, KCNQ1 inh, Kir21 block)
CCN(CC)C(=O)CN1C(=O)C2(OCC(C)(C)CO2)c2ccccc21	none (no result: hERG rescue, KCNQ1 pot, KCNK9 block, KCNQ1 inh, Kir21 block)
O=C1COc2ccc(C(=O)COC(=O)/C=C/c3ccc(Br)o3)cc2N1	none
CN(CC(=O)N1CCc2ccccc2C1)c1ccccc1	none
NC(=S)N=Nc1c(O)n(Cc2ccccc2)c2ccccc12	none
O=C(O)CN1C(=O)/C(=C\c2ccccc2OCc2ccc(Cl)cc2)SC1=S	none | KCNK9 block conf inactive | Kir21 sel inactive | HEK293 Tl ctr inactive
COc1ccc(OCC(=O)Nc2cccc(-c3nc4ccccc4[nH]3)c2)cc1	none
CCOc1ccc(/C=C2\SC(=S)N(CCC(=O)Nc3cccc(C(=O)O)c3)C2=O)cc1	none | KCNK9 block conf inactive | Kir21 sel inactive | HEK293 Tl ctr inactive
CCC(C(=O)Nc1ccon1)c1ccccc1 (stereo not drawn)	none
CC(C)N(Cc1ccccc1)C(=O)COC(=O)c1cnc(Cl)c(Cl)c1	none (no result: hERG rescue, KCNQ1 pot, KCNK9 block, KCNQ1 inh, Kir21 block)
Cc1ccc(C(=O)OCC(=O)Nc2cc(C(C)(C)C)nn2-c2ccccc2)c(O)c1	none
O=C(C[C@H]1C(=O)N(Cc2ccccc2)C[C@@H]1Cc1ccccc1)Nc1ccccc1	none | KCNK9 block conf inactive | Kir21 sel inactive | HEK293 Tl ctr inactive
CCN(c1ccc(OC)cc1)S(=O)(=O)c1nnc(NC(=O)CC(C)C)s1	none
Cc1cc(C)c(NC(=O)CNC(=O)COC(=O)/C=C/c2cccs2)c(C)c1	none
C[C@@H](C(=O)NCc1ccccc1)[C@H]1C[C@]1(C)[C@H](NC(=O)OCc1ccccc1)c1ccccc1	KCNK9 block -9.2 | KCNK9 block conf 49% | Kir21 sel inactive | HEK293 Tl ctr inactive
COc1ccc(NS(=O)(=O)c2ccc3oc(SCc4ccc(F)cc4)nc3c2)cc1	none | KCNK9 block conf inactive | Kir21 sel inactive | HEK293 Tl ctr inactive
O=C(NC1CCCCC1)C(c1ccc2ncccc2c1)N(Cc1cccs1)C(=O)c1cccs1 (stereo not drawn)	none
CC(=O)N1CCN(S(=O)(=O)c2cccc(C(=O)OCc3ccc(C(C)(C)C)cc3)c2)CC1	none (no result: hERG rescue, KCNQ1 pot, KCNK9 block, KCNQ1 inh, Kir21 block)
O=C(COc1ccc(Cl)cc1Cl)NCCCCc1ccccc1	none | KCNK9 block conf inactive | Kir21 sel inactive | HEK293 Tl ctr 24.5%
N#Cc1ccc(-c2ccc3c(c2)OCO3)nc1SCC(=O)OCc1ccccc1	KCNK9 block -10 | KCNK9 block conf inactive | Kir21 sel inactive | HEK293 Tl ctr 27%
Cc1cc(C(=O)CSc2nnnn2-c2ccc(O)cc2)c(C)n1Cc1ccc2c(c1)OCO2	KCNK9 block -9.8 | KCNK9 block conf 28% | Kir21 sel inactive | HEK293 Tl ctr inactive
COc1cc(C)c(NC(=O)C(=S)NCc2ccccc2)cc1C	none | KCNK9 block conf inactive | Kir21 sel inactive | HEK293 Tl ctr 27%
COc1ccc(-c2noc(C3CCCN(C(=O)c4cccc(C)c4)C3)n2)cc1 (stereo not drawn)	none | KCNK9 block conf inactive | Kir21 sel inactive | HEK293 Tl ctr inactive
COc1cc(C)c(NC(=O)C(=S)NCCc2ccccc2)cc1C	none | KCNK9 block conf inactive | Kir21 sel inactive | HEK293 Tl ctr inactive
O=C1CCc2ccc(NC(=O)C3CC3)cc2N1	none
O=C(CCc1ccc(Oc2cc([N+](=O)[O-])cc([N+](=O)[O-])c2)cc1)N1CCCCC1	none
COc1ccc(NC(=O)COc2ccccc2F)cc1S(=O)(=O)N1CCCCC1	KCNK9 block -9.6 | KCNK9 block conf inactive | Kir21 sel inactive | HEK293 Tl ctr inactive
CC(C(=O)NCCc1ccccc1)N1c2cccc3cccc(c23)S1(=O)=O (stereo not drawn)	none
